In ChEMBL document CHEMBL1765057, “Pyrazolo[4,3-d]pyrimidine bioisostere of roscovitine: evaluation of a novel selective inhibitor of cyclin-dependent kinases with antiproliferative activity” (J Med Chem, 2011):
Active and inactive are the calls of the source. No cut-off for these calls is given here.

How the values were obtained:
[1] = biological target: Cyclin-dependent kinase 7/ cyclin H (Homo sapiens, UniProt P50613); experiment: Inhibition of human recombinant CDK7/cyclin H/MAT1; format: protein-complex assay
[2] = biological target: Cyclin-dependent kinase 2/cyclin E1 (Homo sapiens, UniProt P24941); experiment: Inhibition of human recombinant CDK2/cyclin E; format: protein-complex assay
[3] = biological target: CDK9/cyclin T1 (Homo sapiens, UniProt P50750); experiment: Inhibition of human recombinant CDK9/cyclin T1; format: protein-complex assay
[4] = biological target: Cyclin-dependent kinase 5/CDK5 activator 1 (Homo sapiens, UniProt Q00535); experiment: Inhibition of human recombinant CDK5/p35; format: protein-complex assay
[5] = system: U2OS; experiment: Reduction of homologous recombination in human DR-U2OS-GFP cells expressing I-SceI nuclease at 0.1 uM after 56 hrs […] relative to control; format: functional
[6] = system: RPMI-8226; experiment: Cell cycle arrest in human RPMI8226 cells assessed as reduction of actively replicating DNA level at 80 uM after 24 hrs using propidium iodide and BrdU staining by flow cytometry; format: functional, cell-based
In short: (§1)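 Asynchronously growing RPMI-8226 multiple myeloma cells were exposed for 24 h. Cells were double-stained with propidium iodide and BrdU and analysed by flow cytometry for G1, S, G2/M and BrdU-positive fractions. The subG1 population was taken as indicative of apoptosis.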

[7] = biological target: T1, Retinoblastoma-associated protein (Homo sapiens) (UniProt P06400); experiment: Inhibition of retinoblastoma protein in human HT-29 cells assessed as reduction of CDK4 level at 2.5 to 40 uM after 24 hrs by immunoblotting; format: cell-based
T1 sequence (whole entry): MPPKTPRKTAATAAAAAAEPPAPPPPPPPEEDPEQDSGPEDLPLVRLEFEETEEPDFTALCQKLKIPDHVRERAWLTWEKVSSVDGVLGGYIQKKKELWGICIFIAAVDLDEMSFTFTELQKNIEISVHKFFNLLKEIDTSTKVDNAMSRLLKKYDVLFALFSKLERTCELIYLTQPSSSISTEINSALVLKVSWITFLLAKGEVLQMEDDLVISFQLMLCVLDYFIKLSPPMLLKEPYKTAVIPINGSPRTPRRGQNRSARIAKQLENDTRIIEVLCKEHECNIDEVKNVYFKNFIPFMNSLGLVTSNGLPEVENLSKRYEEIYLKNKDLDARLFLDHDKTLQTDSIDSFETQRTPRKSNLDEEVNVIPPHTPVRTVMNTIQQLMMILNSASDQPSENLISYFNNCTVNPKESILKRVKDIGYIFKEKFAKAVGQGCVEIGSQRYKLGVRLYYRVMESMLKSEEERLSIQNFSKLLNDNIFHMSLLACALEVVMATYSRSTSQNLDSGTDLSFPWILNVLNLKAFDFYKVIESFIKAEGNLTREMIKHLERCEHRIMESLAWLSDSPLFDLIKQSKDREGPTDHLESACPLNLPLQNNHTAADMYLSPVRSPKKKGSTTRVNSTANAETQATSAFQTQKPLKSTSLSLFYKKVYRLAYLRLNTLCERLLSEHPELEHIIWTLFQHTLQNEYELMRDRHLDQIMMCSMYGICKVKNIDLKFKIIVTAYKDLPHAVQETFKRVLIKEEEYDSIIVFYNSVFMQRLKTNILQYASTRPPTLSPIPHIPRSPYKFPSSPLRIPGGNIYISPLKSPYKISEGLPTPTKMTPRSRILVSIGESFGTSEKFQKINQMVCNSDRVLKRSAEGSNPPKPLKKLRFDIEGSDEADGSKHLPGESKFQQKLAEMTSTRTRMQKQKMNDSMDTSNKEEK

[8] = biological target: T1, Retinoblastoma-associated protein (Homo sapiens); experiment: Inhibition of retinoblastoma protein in human HT-29 cells assessed as reduction of cyclin A level at 2.5 to 40 uM after 24 hrs by immunoblotting; format: cell-based
[9] = system: U2OS; details: Homo sapiens, 10 uM
[10] = biological target: CDK9/cyclin T1 (Homo sapiens) (UniProt O60563+P50750); experiment: Inhibition of human recombinant CDK9/cyclin T1 at 10 uM; format: protein-complex assay
[11] = system: RPMI-8226; experiment: Cell cycle arrest in human RPMI8226 cells assessed as accumulation at sub-G1 phase after 24 hrs using propidium iodide and BrdU staining by flow cytometry; format: functional, cell-based; in short: as §1
[12] = biological target: Casein kinase I isoform alpha (Homo sapiens) (UniProt P48729); experiment: Inhibition of human recombinant CK1 at 10 uM
[13] = system: MCF7; experiment: Cell cycle arrest in human MCF7 cells assessed as decrease in S phase cell population after 24 hrs using propidium iodide and BrdU staining by flow cytometry; format: functional, cell-based
In short: (§2)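 Subconfluent MCF-7 cells were treated for 24 h at a range of concentrations. They were pulse-labelled with 10 μM BrdU for 30 min at 37 °C, then trypsinized and fixed in ice-cold 70% ethanol. DNA was denatured in 2 M HCl and neutralized with borate. Cells were stained with fluorescein anti-BrdU and with propidium iodide plus RNase A, then analysed by flow cytometry at 488 nm.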

[14] = biological target: Dual specificity mitogen-activated protein kinase kinase 1 (Homo sapiens) (UniProt Q02750); experiment: Inhibition of human recombinant MEK1 at 10 uM
[15] = system: RPMI-8226; experiment: Cell cycle arrest in human RPMI8226 cells assessed as decrease in S phase cell population after 24 hrs using propidium iodide and BrdU staining by flow cytometry; format: functional, cell-based; in short: as §1
[16] = biological target: Cellular tumor antigen p53 (Homo sapiens) (UniProt P04637); experiment: Induction of p53-dependent transcriptional activity in human MCF7 cells assessed as increase of p21 WAF1 level at 20 uM after 24 hrs by immunofluorescence assay; format: cell-based
[17] = system: MCF7; experiment: Cell cycle arrest in human MCF7 cells assessed as reduction of actively replicating DNA level at 80 uM after 24 hrs using propidium iodide and BrdU staining by flow cytometry; format: functional, cell-based; in short: as §2
[18] = biological target: Casein kinase II (Homo sapiens) (UniProt P67870+P68400+P19784); experiment: Inhibition of human recombinant CK2 at 10 uM; format: protein-complex assay
[19] = biological target: Glycogen synthase kinase-3 beta (Homo sapiens) (UniProt P49841); experiment: Inhibition of human recombinant GSK3B at 10 uM
[20] = system: MCF7; experiment: Cell cycle arrest in human MCF7 cells assessed as accumulation at sub-G1 phase after 24 hrs using propidium iodide and BrdU staining by flow cytometry; format: functional, cell-based; in short: as §2
[21] = biological target: Cyclin-dependent kinase 7/ cyclin H (Homo sapiens) (UniProt P51946+P50613); experiment: Inhibition of human recombinant CDK7/cyclin H/MAT1 at 10 uM; format: protein-complex assay
[22] = biological target: Ribosomal protein S6 kinase alpha-5 (Homo sapiens) (UniProt O75582); experiment: Inhibition of human recombinant MSK1 at 10 uM
[23] = biological target: MAP kinase-activated protein kinase 5 (Homo sapiens) (UniProt Q8IW41); experiment: Inhibition of human recombinant PRAK at 10 uM
[24] = system: RPMI-8226; experiment: Cell cycle arrest in human RPMI8226 cells assessed as accumulation at G2/M phase after 24 hrs using propidium iodide and BrdU staining by flow cytometry; format: functional, cell-based; in short: as §1
[25] = system: MCF7; experiment: Cell cycle arrest in human MCF7 cells assessed as accumulation at G2/M phase after 24 hrs using propidium iodide and BrdU staining by flow cytometry; format: functional, cell-based; in short: as §2
[26] = biological target: Glycogen synthase kinase-3 alpha (Homo sapiens) (UniProt P49840); experiment: Inhibition of human recombinant GSK3A at 10 uM

Chain of MAP kinase-activated protein kinase 5 (Homo sapiens) (Q8IW41 whole entry): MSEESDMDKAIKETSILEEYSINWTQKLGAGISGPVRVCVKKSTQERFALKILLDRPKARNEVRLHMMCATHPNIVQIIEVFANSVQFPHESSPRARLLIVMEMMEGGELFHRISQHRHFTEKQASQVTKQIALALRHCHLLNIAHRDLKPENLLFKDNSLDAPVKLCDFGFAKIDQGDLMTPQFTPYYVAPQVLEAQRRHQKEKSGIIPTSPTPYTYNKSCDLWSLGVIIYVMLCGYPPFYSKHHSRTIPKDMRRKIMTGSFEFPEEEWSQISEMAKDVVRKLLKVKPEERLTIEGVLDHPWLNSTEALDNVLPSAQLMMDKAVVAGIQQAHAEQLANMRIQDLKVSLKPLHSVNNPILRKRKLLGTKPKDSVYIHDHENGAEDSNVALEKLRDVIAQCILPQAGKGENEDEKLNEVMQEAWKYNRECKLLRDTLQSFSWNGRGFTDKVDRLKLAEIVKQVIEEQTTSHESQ
Chain of Glycogen synthase kinase-3 beta (Homo sapiens) (P49841 whole entry, looked up): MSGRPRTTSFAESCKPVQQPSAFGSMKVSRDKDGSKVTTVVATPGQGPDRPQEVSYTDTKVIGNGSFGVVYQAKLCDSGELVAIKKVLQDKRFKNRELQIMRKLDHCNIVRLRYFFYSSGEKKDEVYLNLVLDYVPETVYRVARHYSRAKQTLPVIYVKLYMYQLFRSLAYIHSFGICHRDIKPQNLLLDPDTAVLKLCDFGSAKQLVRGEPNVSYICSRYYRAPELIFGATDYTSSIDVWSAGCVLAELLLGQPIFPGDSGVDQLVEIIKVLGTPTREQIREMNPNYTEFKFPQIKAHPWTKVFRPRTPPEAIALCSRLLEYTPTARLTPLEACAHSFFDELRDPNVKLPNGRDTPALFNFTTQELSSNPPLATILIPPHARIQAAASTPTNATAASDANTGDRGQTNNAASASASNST
Chain of Dual specificity mitogen-activated protein kinase kinase 1 (Homo sapiens) (Q02750 whole entry): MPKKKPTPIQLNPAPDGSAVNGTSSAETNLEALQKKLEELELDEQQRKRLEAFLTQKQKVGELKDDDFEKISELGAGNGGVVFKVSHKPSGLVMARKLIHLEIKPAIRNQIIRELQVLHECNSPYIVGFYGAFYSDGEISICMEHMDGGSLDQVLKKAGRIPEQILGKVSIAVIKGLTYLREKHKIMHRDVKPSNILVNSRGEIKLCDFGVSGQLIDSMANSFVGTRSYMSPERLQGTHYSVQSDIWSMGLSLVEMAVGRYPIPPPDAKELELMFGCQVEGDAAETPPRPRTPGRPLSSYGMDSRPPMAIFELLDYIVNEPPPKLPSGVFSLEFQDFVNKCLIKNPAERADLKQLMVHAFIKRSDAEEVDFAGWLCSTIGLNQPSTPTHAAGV
Chain of Cyclin-dependent kinase 7/ cyclin H (P51946 whole entry): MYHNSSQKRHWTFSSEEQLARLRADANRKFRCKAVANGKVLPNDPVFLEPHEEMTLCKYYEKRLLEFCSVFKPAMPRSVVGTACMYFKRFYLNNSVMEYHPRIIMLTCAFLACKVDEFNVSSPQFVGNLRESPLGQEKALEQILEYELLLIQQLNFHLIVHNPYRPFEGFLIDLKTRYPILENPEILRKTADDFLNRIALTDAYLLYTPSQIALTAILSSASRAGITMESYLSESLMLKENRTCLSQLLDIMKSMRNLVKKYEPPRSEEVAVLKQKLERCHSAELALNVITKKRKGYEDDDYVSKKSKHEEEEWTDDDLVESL
Chain of Cyclin-dependent kinase 7/ cyclin H (P50613 whole entry): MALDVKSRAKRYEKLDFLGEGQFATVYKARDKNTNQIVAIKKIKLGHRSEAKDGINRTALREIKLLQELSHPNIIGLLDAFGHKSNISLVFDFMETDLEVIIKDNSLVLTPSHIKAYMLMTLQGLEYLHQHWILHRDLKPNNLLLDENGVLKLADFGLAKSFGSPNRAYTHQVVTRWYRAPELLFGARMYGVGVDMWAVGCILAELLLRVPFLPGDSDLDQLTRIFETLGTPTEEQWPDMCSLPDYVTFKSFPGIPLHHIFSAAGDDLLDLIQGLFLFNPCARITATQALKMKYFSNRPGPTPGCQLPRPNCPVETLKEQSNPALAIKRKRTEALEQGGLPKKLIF
Chain of CDK9/cyclin T1 (O60563 whole entry): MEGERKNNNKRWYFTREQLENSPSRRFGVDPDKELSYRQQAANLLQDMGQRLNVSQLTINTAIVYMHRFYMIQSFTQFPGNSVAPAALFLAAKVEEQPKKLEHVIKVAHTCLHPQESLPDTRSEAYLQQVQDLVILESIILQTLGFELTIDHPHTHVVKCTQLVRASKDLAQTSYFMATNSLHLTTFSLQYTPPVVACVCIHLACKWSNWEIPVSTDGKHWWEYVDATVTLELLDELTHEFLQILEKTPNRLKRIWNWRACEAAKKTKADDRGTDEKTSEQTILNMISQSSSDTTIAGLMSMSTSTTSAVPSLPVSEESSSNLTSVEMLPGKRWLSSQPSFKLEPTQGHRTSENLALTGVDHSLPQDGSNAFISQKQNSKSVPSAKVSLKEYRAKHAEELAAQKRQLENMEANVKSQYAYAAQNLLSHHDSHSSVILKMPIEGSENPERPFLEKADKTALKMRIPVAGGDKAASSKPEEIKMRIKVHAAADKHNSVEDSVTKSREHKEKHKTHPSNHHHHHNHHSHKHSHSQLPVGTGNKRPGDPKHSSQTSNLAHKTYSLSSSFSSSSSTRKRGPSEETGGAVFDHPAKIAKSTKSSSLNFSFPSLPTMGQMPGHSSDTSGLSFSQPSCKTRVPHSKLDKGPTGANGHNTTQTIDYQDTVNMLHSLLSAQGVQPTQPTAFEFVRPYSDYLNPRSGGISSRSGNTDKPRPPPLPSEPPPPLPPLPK
Chain of CDK9/cyclin T1 (P50750 whole entry): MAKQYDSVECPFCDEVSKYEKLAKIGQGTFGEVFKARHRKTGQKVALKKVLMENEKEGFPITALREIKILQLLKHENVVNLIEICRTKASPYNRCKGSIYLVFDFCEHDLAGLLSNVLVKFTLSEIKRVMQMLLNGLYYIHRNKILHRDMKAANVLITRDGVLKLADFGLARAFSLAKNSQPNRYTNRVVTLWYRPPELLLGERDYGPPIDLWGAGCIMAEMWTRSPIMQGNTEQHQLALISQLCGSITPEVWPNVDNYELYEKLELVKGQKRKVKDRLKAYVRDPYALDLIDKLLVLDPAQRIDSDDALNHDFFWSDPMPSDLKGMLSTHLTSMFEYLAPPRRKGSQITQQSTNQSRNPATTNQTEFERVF
Chain of Ribosomal protein S6 kinase alpha-5 (Homo sapiens) (O75582 whole entry, looked up): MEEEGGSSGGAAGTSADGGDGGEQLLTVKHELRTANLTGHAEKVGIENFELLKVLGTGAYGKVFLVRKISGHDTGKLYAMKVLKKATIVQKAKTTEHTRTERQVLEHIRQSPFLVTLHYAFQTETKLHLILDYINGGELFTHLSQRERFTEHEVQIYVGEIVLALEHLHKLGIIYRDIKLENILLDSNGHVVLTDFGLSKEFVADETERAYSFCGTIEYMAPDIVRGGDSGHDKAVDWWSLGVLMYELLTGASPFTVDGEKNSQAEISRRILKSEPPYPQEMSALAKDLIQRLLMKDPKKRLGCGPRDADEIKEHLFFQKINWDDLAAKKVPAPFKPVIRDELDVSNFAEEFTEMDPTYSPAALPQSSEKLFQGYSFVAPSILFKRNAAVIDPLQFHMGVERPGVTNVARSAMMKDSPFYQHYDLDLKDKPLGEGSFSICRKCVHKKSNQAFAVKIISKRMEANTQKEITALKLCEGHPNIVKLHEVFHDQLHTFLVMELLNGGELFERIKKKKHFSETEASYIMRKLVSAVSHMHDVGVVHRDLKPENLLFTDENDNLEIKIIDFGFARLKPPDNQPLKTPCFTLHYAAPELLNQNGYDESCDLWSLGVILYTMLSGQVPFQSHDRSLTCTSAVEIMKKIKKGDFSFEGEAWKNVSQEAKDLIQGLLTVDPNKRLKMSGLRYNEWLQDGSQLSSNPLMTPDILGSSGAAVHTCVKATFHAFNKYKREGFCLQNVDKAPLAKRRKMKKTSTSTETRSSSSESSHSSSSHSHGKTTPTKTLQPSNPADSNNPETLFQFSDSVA
Chain of Casein kinase I isoform alpha (Homo sapiens) (P48729 2-337 limits assumed): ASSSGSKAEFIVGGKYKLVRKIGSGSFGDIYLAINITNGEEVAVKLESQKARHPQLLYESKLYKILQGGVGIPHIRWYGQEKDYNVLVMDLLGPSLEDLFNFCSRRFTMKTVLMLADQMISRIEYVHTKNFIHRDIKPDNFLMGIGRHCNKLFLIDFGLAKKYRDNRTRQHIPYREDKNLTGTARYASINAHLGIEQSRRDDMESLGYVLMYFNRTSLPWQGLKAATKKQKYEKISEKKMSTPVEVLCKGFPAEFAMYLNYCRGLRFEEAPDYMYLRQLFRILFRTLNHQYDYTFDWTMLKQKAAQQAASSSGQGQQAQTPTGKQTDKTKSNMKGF
Chain of Cellular tumor antigen p53 (Homo sapiens) (P04637 whole entry, looked up): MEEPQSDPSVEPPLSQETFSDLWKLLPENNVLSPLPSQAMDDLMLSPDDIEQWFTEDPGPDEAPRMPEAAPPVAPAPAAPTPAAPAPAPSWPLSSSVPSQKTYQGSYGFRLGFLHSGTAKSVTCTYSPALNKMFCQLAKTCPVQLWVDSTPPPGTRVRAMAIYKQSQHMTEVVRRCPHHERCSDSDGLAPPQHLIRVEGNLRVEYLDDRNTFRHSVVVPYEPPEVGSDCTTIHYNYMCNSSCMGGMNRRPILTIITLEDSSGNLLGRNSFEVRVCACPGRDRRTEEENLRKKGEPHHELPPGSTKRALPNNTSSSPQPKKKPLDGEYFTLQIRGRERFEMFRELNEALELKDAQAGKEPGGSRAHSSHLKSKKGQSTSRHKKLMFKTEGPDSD

With CC[C@H](CO)Nc1nc(NCc2ccccc2)c2n[nH]c(C(C)C)c2n1 the IC50 [1] was 160 nM, the IC50 [2] was 40 nM and the IC50 [3] was 1000 nM. For the same molecule, the IC50 [4] was 200 nM.

CN1CC[C@H](c2c(O)cc(O)c3c(=O)cc(-c4ccccc4Cl)oc23)[C@H](O)C1 [ALVOCIDIB] was tested, and the inhibition at 0.1 µM [5] was 62%.

In the case of CC[C@H](CO)Nc1nc(NCc2ccccc2)c2ncn(C(C)C)c2n1, the Activity [6] is reported as “Active”, the inhibition [7] is reported as “inactive” and the inhibition [8] is reported as “Active”. The inhibition [9] was “inactive”, the inhibition [10] was 87% and the Activity [11] was “Active”. For the same molecule, the inhibition [12] was 1%, the Activity [13] was “Active” and the inhibition [14] was 38%. For the same molecule, the Activity [15] was “Active”, the Activity [16] was “Active” and the Activity [17] was “Active”. The inhibition [18] was 10%, the inhibition [19] was 25% and the Activity [20] was “Active”. For the same molecule, the inhibition [21] was 87%, the inhibition [22] was 29% and the inhibition [23] was 28%. The Activity [24] was “Active”, the Activity [25] was “Active” and the inhibition [26] was 13%.
